Source: PubChem BioAssay
Rev-erbA mod: modulates human Rev-erb alpha binding to DNA | P20393 | Rev-erbα–FITC-DNA binding, fluorescence polarization, 90 min | activity, % at 10 µM | 370,000 compounds, 0.79% hits | AID 1259318;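 active = activity above about 14%, limit read from the data; passing the limit was not always enough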;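 note: 0% = DMSO wells with 35 nM protein and 100% = DMSO wells with 750 nM protein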
NR2E3 ag-1: NR2E3 (human) agonism; Q9Y5X4; 320,000 compounds, 0.12% hits; GST-NR2E3/biotin-RetCOR TR-FRET, 1536-well; inhibition of corepressor binding, % at 4.78 µM;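 active = percent inhibition above the cutoff of mean plus 3 SD of all tested compounds, set per screening campaign, cut at about 20% in these data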;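 note: 0% = DMSO wells and 100% = biotin wells as full block of FRET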
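Format: 1536-well format; test system: GST-NR2E3 and biotin-RetCOR proteins; read-out basis: percent inhibition of TR-FRET ratio; timing: 5 h incubation at 4 °C; detection: time-resolved FRET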
NR2E3 ag-2: human photoreceptor-specific nuclear receptor agonism; Q9Y5X4; inhibition of corepressor binding, % at 3.98 µM; CHO-S Gal4-NCOR/VP16-NR2E3 two-hybrid, luciferase; AID 602229; 360,000 compounds, 0.35% hits;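 active = inhibition above the mean of all tested compounds plus 3 SD, cut at about 70% in these data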;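 note: 0% = DMSO with NR2E3 transfected cells and 100% = cells lacking NR2E3 construct; higher means lower luciferase signal from less NR2E3 corepressor binding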
PG9 binder: small molecules binding HIV-1 gp120 antibody PG9; AID 624416; inhibition, % at 6.7 µM; TR-FRET gp120-PG9 antibody binding; 360,000 compounds, 0.43% hits; in the data active = inhibition above about 8.5%
Neddyl block: inhibitors of human cullin neddylation. calls only at 25 µM. AID 651699. 360,000 compounds, 0.58% hits. P61081+Q13564. TR-FRET cullin neddylation, biochemical; in the data active = inhibition above about 36%
Target sequence (P61081 whole entry, looked up): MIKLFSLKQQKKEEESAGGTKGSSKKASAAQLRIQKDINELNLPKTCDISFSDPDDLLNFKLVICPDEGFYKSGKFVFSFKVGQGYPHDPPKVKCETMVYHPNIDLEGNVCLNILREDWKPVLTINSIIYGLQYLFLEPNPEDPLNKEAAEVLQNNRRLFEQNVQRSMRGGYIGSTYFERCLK
Target sequence (Q13564 whole entry, looked up): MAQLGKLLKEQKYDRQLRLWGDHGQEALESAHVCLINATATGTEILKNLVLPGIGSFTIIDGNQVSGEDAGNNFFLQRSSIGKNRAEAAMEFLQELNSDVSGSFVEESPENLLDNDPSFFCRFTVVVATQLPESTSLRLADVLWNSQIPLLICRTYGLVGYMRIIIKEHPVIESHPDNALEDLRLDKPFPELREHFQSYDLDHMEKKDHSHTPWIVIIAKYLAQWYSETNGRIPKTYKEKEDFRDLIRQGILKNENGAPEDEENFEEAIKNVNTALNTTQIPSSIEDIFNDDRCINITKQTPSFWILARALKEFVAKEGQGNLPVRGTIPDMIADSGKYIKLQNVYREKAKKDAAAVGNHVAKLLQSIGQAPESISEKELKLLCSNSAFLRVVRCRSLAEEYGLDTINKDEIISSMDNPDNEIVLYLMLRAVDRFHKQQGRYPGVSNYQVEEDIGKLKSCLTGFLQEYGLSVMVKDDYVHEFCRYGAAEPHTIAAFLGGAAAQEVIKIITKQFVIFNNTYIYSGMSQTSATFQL
NR1D1 mod conf: Rev-erb alpha (human) modulation, hit confirmation | activation, % at 25 µM | Rev-erb alpha FITC-DNA binding, fluorescence polarization, 90 min | shares compounds with Rev-erbA mod | 3,000 compounds, 61% hits;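 active = activation at or above a set limit, or at least 3 SD above the negative control mean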;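 note: 0% = 35 nM protein with DMSO and 100% = 750 nM protein high control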
RORg DNA counter: counter-screen for Rev-erb alpha modulators: RORgamma DNA binding | AID 1259320 | purified RORgamma protein-FITC-DNA binding, fluorescence polarization | 910 compounds, 8% hits | IC50, µM | shares compounds with Rev-erbA mod;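 active = Compounds whose fitted half-maximal concentration for disrupting protein-DNA binding is below 10 micromolar; the record names Rev-erb in its text, so the target is in doubt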
An asterisk follows results filed as active; i = inactive; · = not tested or not shown. The list is not random: actives were taken first. Their share in the collection is about 2%.

SMILES	Rev-erbA mod	NR2E3 ag-1	NR2E3 ag-2	PG9 binder	Neddyl block	NR1D1 mod conf	others
Cc1ccc(C(=O)Oc2ccc(-c3nccc(-c4ccccn4)n3)cc2)cc1	19.6*	2.1	-61.3	0.8	i	15.1
O=C(O)CN1C(=O)/C(=C\c2cn(CC(=O)N3CCOCC3)c3ccccc23)SC1=S	38.6*	-10.5	15.1	-17.4	i	38.7*	RORg DNA counter=>40
CCCCCn1c(SCC(=O)c2ccccc2)nc2cc(C(=O)NCC3CCCO3)ccc2c1=O (stereo not given)	68.7*	·	-15.3	-0.9	i	25.3*
Cc1ccc(C(=O)CSc2nc3ccccc3c(=O)n2-c2ccccc2)s1	49.1*	-3.5	-11.7	28.7*	i	34.8*	RORg DNA counter=>40
COc1ccccc1CNC(=O)N1CCN(Cc2nc3ccccc3c(=O)[nH]2)CC1	5.5	·	·	·	·	·
Cc1[nH]nc2c1C(c1ccsc1C)C(C#N)=C(N)O2 (stereo not given)	-2.6	0.8	11.2	2.5	i	·
COc1ccc(-c2cc(C(F)(F)F)n3ncc(C(=O)NCC4CCCO4)c3n2)cc1 (stereo not given)	47.2*	·	4.4	-1.2	i	21.9*
CCC(O)c1nc2ccccc2n1CCc1ccccc1 (stereo not given)	4.2	-1.8	-9.7	-2.5	i	·
O=C(OC12CCCN(C1)/C(=C/c1cccnc1)C2)C1CCCCC1 (stereo not given)	1.8	·	·	·	·	·
COC(=O)c1c(NC(=O)CN2C(=O)C(=O)N(CC(C)C)C2=O)sc(C)c1C	1.1	-4.4	19.8	0.8	i	·
Nn1c(SCc2ccc([N+](=O)[O-])cc2)nnc1-c1n[nH]c2c1CCC2	0.3	·	·	·	·	·
CCc1nnc(NS(=O)(=O)c2ccc(Nc3ccc([N+](=O)[O-])c4nonc34)cc2)s1	21.4*	2.1	8.5	-3.5	i	33.1*	RORg DNA counter=>40
CN(C)c1ccc(C=NN2C(=O)CSC2=S)c(Cl)c1	22.5*	·	3.1	-2.1	i	-3.1
COc1ccccc1CN[C@@H]1CC[C@@]23CCCN2C(=O)CCC[C@H]3C1	-8.2	·	·	·	·	·
CCOc1ccc2[nH]c(C(=O)N/N=C/c3ccc(OC)cc3)cc2c1	-1.5	·	-0.8	0.1	i	·
CC1CCCN(S(=O)(=O)c2ccc(C(=O)Nc3ccccc3-c3nc4ccccc4[nH]3)cc2)C1 (stereo not given)	39.5*	3.2	15.3	0.7	i	1.7
O=C(Nc1ccc2nn(-c3ccccc3)nc2c1)c1ccc2c(c1)OCCO2	14.4	-1.4	-115.7	1.6	·	·
Cc1c(/C=N\NC(=O)C2COc3ccccc3O2)c2ccccc2n1C (stereo not given)	0.2	0.1	-9.5	-1.7	i	·
Cc1ccnc(NC(=O)c2cc(-c3ccc(Cl)s3)nc3ccccc23)c1	24.4*	-3.7	-33.4	-3.5	i	-6.0
O=C(Nc1ccccc1)Nc1ncc([N+](=O)[O-])s1	22.6*	·	36.5	-2.1	i	11.3
C=CCn1c(SCC(=O)OC(C)C)nnc1-c1ccc(C)cc1	-6.5	·	·	·	·	·
Nc1c(N2CCCC2)cc(Cl)c2nonc12	·	1.5	-4.9	·	i	·
CC(NC(=O)c1ccccc1NC(=O)c1ccco1)c1ccccc1 (stereo not given)	21.0*	4.7	-7.3	1.1	i	21.7*
CC(C)C(NC(=O)c1ccccc1NC(=O)c1ccco1)C(=O)O (stereo not given)	-4.1	-2.8	9.0	0.2	i	·
Cc1cccc(CSc2nc3c(cc2C#N)CCC3)c1	47.2*	-0.2	-29.3	0.2	i	29.9*
SMILES	Rev-erbA mod	NR2E3 ag-1	NR2E3 ag-2	PG9 binder	Neddyl block	NR1D1 mod conf	others
COC(=O)c1ccccc1NC(=O)c1cc2ncc(Br)cn2n1	23.1*	-2.0	-4.8	0.4	i	2.1
COc1cc(/C=C2\SC(=S)NC2=O)ccc1OS(=O)(=O)c1ccccc1	·	-0.8	·	·	·	·
COC(=O)[C@@H]1C[C@@]2(c3ccccc3)c3ccccc3N(S(=O)(=O)c3ccccc3)[C@H]2N1C(=O)CNC1CCCCC1	2.5	·	·	·	·	·
CN(CCc1ccccc1)C(C(=O)Nc1ccc2c(c1)OCCO2)c1ccnc2ccccc12 (stereo not given)	5.3	·	-32.5	-0.9	i	·
O=C(C(=O)N1CCC(CNS(=O)(=O)c2ccccc2)CC1)c1cc2ccccc2o1	-5.8	·	·	-0.9	·	·
O=C(NCc1cccnc1)c1cc(C2CCCCN2S(=O)(=O)c2cccs2)on1 (stereo not given)	0.0	·	-5.7	0.3	i	·
COc1ccc2c(c1)-c1c(ssc1=S)C(C)(C)N2C(=O)CSC1=NCCS1	21.2*	-2.1	9.9	-0.5	i	30.4*
Cc1cc(NC(=O)C(C)Sc2nc(-c3cccs3)nc3ccccc23)no1 (stereo not given)	41.8*	·	-13.6	4.8	i	12.5
Cc1ccc(C(=O)NCC(=O)OCc2nc3sc(C)c(C)c3c(=O)[nH]2)cc1	3.7	·	·	·	·	·
Nn1cnc2c(ncn2C2OC(CO)C(O)C2O)c1=O (stereo not given)	1.6	·	7.2	-1.1	i	·
CCCC/C=C1/[C@@H](C(C)C)N(Cc2ccc3c(c2)OCO3)C2=N[C@H](c3ccccc3)CC(=O)N21	1.6	·	·	·	·	·
O=S1(=O)c2ccc(Br)cc2OC[C@@H](c2ccccc2)N1Cc1cn(CCC2OCCO2)nn1	-3.6	·	·	·	·	·
CC(=O)NC(c1ccc(F)c(F)c1)c1nc(-c2ccc(F)c(Cl)c2)cs1 (stereo not given)	41.9*	·	1.3	0.5	i	-4.8
Nn1c(SCC(=O)NC2CCCCCC2)nnc1-c1ccco1	-4.2	·	4.0	-1.4	i	·
C=CCc1c(C)c(C#N)c2nc3ccccc3n2c1N1CCCCC1	42.9*	0.1	-8.8	-2.8	i	5.8
COCc1[nH]nc2c1C(c1cccc(C(F)(F)F)c1)NC2=O (stereo not given)	-0.7	·	·	0.5	·	·
CCN(CC)C(=O)CSC1=C(C#N)C(c2cccs2)C=C(C)N1 (stereo not given)	56.2*	-0.5	-18.9	-0.6	i	41.8*	RORg DNA counter=>40
COc1ccc(OC)c(-c2cc(C(=O)Nc3cc(C)on3)no2)c1	21.3*	-3.7	8.2	3.0	·	16.3
CCCCCOc1ccc(NC(=O)CSc2cccc3cccnc23)cc1	45.7*	2.4	7.2	-2.3	·	38.9*	RORg DNA counter=1.35*
Cn1c(-c2ccc(C#N)cc2)c(C#Cc2ccccc2)c2ccccc21	-1.1	·	-41.0	5.5	i	·
CCN1C(=O)/C(=C\c2ccc(-c3cccc(C(=O)OC)c3)o2)SC1=Nc1ccc(C(=O)O)cc1	6.6	4.1	·	-1.0	·	·
